According to ChEMBL document CHEMBL1137737, “Synthesis, antimicrobial and cytotoxic activities of 1,3,4-oxadiazoles, 1,3,4-thiadiazoles and 1,2,4-triazoles” (Eur J Med Chem, 2009):
Converted amounts (≈) assume the structure as drawn. The source made the active and inactive calls. The calls are words filed in the database; no cut-off is given here.

Key:
Staphylococcus aureus [1] = assay: Antibacterial activity against Staphylococcus aureus NCIM 5021 at 100 ug/disk after 24 hrs by agar disc-diffusion method; format: functional; conditions: NCIM 5021, 24 h, read-out: DIZ
How it was run: (§1)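 Sterile 6 mm filter-paper discs are soaked in compound solution in DMSO and placed on nutrient agar plates already inoculated with each organism. Plates are incubated at 37 °C. The diameter of the growth-inhibition zone is read after 24 h for bacteria and after 48 h for fungi.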

Curvularia lunata [2] = assay: Antifungal activity against Curvularia lunata NCIM 716 after 48 hrs by microdilution susceptibility method; format: functional; conditions: NCIM 716, 48 h
How it was run: (§2)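 This is a microdilution susceptibility test. Organism suspensions are inoculated into wells holding the dilution series, then incubated at 36 °C for 24 h (bacteria) or 48 h (fungi). MIC is the lowest concentration giving no turbidity, i.e. complete inhibition of visible growth.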

Proteus vulgaris [3] = assay: Antibacterial activity against Proteus vulgaris NCIM 2027 at 200 ug/disk after 24 hrs by agar disc-diffusion method; format: functional; conditions: NCIM 2027, 24 h, read-out: DIZ; how it was run: as §1
Klebsiella pneumoniae [4] = assay: Antibacterial activity against Klebsiella pneumoniae NCIM 2957 after 24 hrs by microdilution susceptibility method; format: functional; conditions: NCIM 2957, 24 h; how it was run: as §2
Klebsiella pneumoniae [5] = assay: Antibacterial activity against Klebsiella pneumoniae NCIM 2957 at 200 ug/disk after 24 hrs by agar disc-diffusion method; format: functional; conditions: NCIM 2957, 24 h, read-out: DIZ; how it was run: as §1
Fusarium solani [6] = assay: Antifungal activity against Fusarium solani NCIM 1330 at 100 ug/disk after 48 hrs by agar disc-diffusion method; format: functional; conditions: NCIM 1330, 48 h, read-out: DIZ; how it was run: as §1
Aspergillus niger [7] = assay: Antifungal activity against Aspergillus niger NCIM 596 at 100 ug/disk after 48 hrs by agar disc-diffusion method; format: functional; conditions: NCIM 596, 48 h, read-out: DIZ; how it was run: as §1
Curvularia lunata [8] = assay: Antifungal activity against Curvularia lunata NCIM 716 at 100 ug/disk after 48 hrs by agar disc-diffusion method; format: functional; conditions: NCIM 716, 48 h, read-out: DIZ; how it was run: as §1
Proteus vulgaris [9] = assay: Antibacterial activity against Proteus vulgaris NCIM 2027 after 24 hrs by microdilution susceptibility method; format: functional; conditions: NCIM 2027, 24 h; how it was run: as §2
Fusarium solani [10] = assay: Antifungal activity against Fusarium solani NCIM 1330 at 200 ug/disk after 48 hrs by agar disc-diffusion method; format: functional; conditions: NCIM 1330, 48 h, read-out: DIZ; how it was run: as §1
A549 [11] = assay: Cytotoxicity against human A549 cells at 250 uM by MTT assay relative to control; format: functional
How it was run: (§3)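 A549 lung adenocarcinoma cells are grown in DMEM with 10% FBS and penicillin–streptomycin. Compounds come from a 10 mM DMSO stock, are diluted in medium, and are added 2–4 h after plating. Viability is (treated − background)/(untreated − background) × 100, with a DMSO vehicle control. The experiment was run in duplicate with triplicate readings.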

Staphylococcus aureus [12] = assay: Antibacterial activity against Staphylococcus aureus NCIM 5021 after 24 hrs by microdilution susceptibility method; format: functional; conditions: NCIM 5021, 24 h; how it was run: as §2
A549 [13] = assay: Cytotoxicity against human A549 cells at 250 uM by MTT assay in presence of 0.2% fetal bovine serum; format: functional
How it was run: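 MTT viability assay on A549 cells as for the other cytotoxicity lines, but with 0.2% serum in the medium in place of 10% FBS. Compounds are diluted in medium from a 10 mM DMSO stock and exposure lasts 48 h.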

Bacillus subtilis [14] = assay: Antibacterial activity against Bacillus subtilis NCIM 2063 after 24 hrs by microdilution susceptibility method; format: functional; conditions: NCIM 2063, 24 h; how it was run: as §2
Staphylococcus aureus [15] = assay: Antibacterial activity against Staphylococcus aureus NCIM 5021 at 200 ug/disk after 24 hrs by agar disc-diffusion method; format: functional; conditions: NCIM 5021, 24 h, read-out: DIZ; how it was run: as §1
Klebsiella pneumoniae [16] = assay: Antibacterial activity against Klebsiella pneumoniae NCIM 2957 at 100 ug/disk after 24 hrs by agar disc-diffusion method; format: functional; conditions: NCIM 2957, 24 h, read-out: DIZ; how it was run: as §1
A549 [17] = assay: Cytotoxicity against human A549 cells at 250 uM by MTT assay; format: functional, cell-based; how it was run: as §3
Aspergillus niger [18] = assay: Antifungal activity against Aspergillus niger NCIM 596 after 48 hrs by microdilution susceptibility method; format: functional; conditions: NCIM 596, 48 h; how it was run: as §2
Fusarium solani [19] = assay: Antifungal activity against Fusarium solani NCIM 1330 after 48 hrs by microdilution susceptibility method; format: functional; conditions: NCIM 1330, 48 h; how it was run: as §2
Proteus vulgaris [20] = assay: Antibacterial activity against Proteus vulgaris NCIM 2027 at 100 ug/disk after 24 hrs by agar disc-diffusion method; format: functional; conditions: NCIM 2027, 24 h, read-out: DIZ; how it was run: as §1
Bacillus subtilis [21] = assay: Antibacterial activity against Bacillus subtilis NCIM 2063 at 100 ug/disk after 24 hrs by agar disc-diffusion method; format: functional; conditions: NCIM 2063, 24 h, read-out: DIZ; how it was run: as §1
Bacillus subtilis [22] = assay: Antibacterial activity against Bacillus subtilis NCIM 2063 at 200 ug/disk after 24 hrs by agar disc-diffusion method; format: functional; conditions: NCIM 2063, 24 h, read-out: DIZ; how it was run: as §1
Aspergillus niger [23] = assay: Antifungal activity against Aspergillus niger NCIM 596 at 200 ug/disk after 48 hrs by agar disc-diffusion method; format: functional; conditions: NCIM 596, 48 h, read-out: DIZ; how it was run: as §1
Curvularia lunata [24] = assay: Antifungal activity against Curvularia lunata NCIM 716 at 200 ug/disk after 48 hrs by agar disc-diffusion method; format: functional; conditions: NCIM 716, 48 h, read-out: DIZ; how it was run: as §1

| SMILES | zone of inhibition at 100 µg/disc (Staphylococcus aureus [1]) [mm] | MIC (Curvularia lunata [2]) [µg/mL] | zone of inhibition at 200 µg/disc (Proteus vulgaris [3]) [mm] | MIC (Klebsiella pneumoniae [4]) [µg/mL] | zone of inhibition at 200 µg/disc (Klebsiella pneumoniae [5]) [mm] | zone of inhibition at 100 µg/disc (Fusarium solani [6]) [mm] | zone of inhibition at 100 µg/disc (Aspergillus niger [7]) [mm] | zone of inhibition at 100 µg/disc (Curvularia lunata [8]) [mm] | zone of inhibition at 200 µg/disc (Fusarium solani [10]) [mm] | MIC (Staphylococcus aureus [12]) [µg/mL] | MIC (Bacillus subtilis [14]) [µg/mL] | zone of inhibition at 200 µg/disc (Staphylococcus aureus [15]) [mm] | zone of inhibition at 100 µg/disc (Klebsiella pneumoniae [16]) [mm] | MIC (Aspergillus niger [18]) [µg/mL] | MIC (Fusarium solani [19]) [µg/mL] | zone of inhibition at 100 µg/disc (Proteus vulgaris [20]) [mm] | zone of inhibition at 100 µg/disc (Bacillus subtilis [21]) [mm] | zone of inhibition at 200 µg/disc (Bacillus subtilis [22]) [mm] | zone of inhibition at 200 µg/disc (Aspergillus niger [23]) [mm] | zone of inhibition at 200 µg/disc (Curvularia lunata [24]) [mm] | further results |
| --- | --- | --- | --- | --- | --- | --- | --- | --- | --- | --- | --- | --- | --- | --- | --- | --- | --- | --- | --- | --- | --- |
| Nn1c(CS(=O)(=O)Cc2ccc(Cl)cc2)nnc1-c1ccccc1Cl | 32 | 50 (≈ 126 µM) | 34 | 50 (≈ 126 µM) | 36 | 29 | 22 | 27 | 32 | 25 (≈ 62.9 µM) | 25 (≈ 62.9 µM) | 37 | 33 | 50 (≈ 126 µM) | 100 (≈ 252 µM) | 31 | 37 | 39 | 24 | 31 | MIC (Proteus vulgaris [9]): 100 µg/mL (≈ 252 µM); Activity (A549 [11]): 50%; Activity (A549 [13]): 50%; Activity (A549 [17]): Active |
| Nn1c(CS(=O)(=O)c2ccc(Cl)cc2)nnc1-c1ccccc1Cl | 19 | 200 (≈ 522 µM) | 20 | 400 (≈ 1040 µM) | 20 | 24 | 20 | 23 | 27 | 400 (≈ 1040 µM) | 400 (≈ 1040 µM) | 23 | 18 | 400 (≈ 1040 µM) | 200 (≈ 522 µM) | 19 | 16 | 18 | 24 | 25 | MIC (Proteus vulgaris [9]): 400 µg/mL (≈ 1040 µM) |
| O=S(=O)(Cc1ccc(Cl)cc1)Cc1nnc(-c2ccccc2Cl)o1 | 20 | 200 (≈ 522 µM) | 18 | – | 20 | 18 | 17 | 16 | 22 | 200 (≈ 522 µM) | 400 (≈ 1040 µM) | 23 | 17 | 200 (≈ 522 µM) | 200 (≈ 522 µM) | 15 | 19 | 21 | 21 | 19 | Activity (A549 [11]): 50%; Activity (A549 [13]): 50% |
